STEP inh = STEP (human) phosphatase inhibition. P54829. recombinant STEP, OMFP fluorogenic substrate, fluorescence. inhibition, % at 20 µM. 0.25% of 360,000 active;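 active = inhibition at 20 µM, scaled per plate between control wells, above about 37%, limit read from the data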
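material = STEP tyrosine phosphatase | reagent = fluorogenic phosphatase substrate OMFP at 25 µM final | doses = single compound dose of 20 µM, 1% DMSO final | schedule = 20 min reaction, room temperature, in the dark | measured by = fluorescence, 480/540 nm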
SUMO1-SIM PPI = alters human SUMO1 binding to SIM partners | P63165 | SUMO1 binding to a labelled peptide, TR-FRET, 1 h | inhibition, % at 20 µM | 0.33% of 360,000 active | AID 602429; in the data active = inhibition above about 37%
Scp-1 inhibitor = Scp-1 (human) phosphatase inhibition. AID 493091. 0.88% of 340,000 active. Q9GZU7. Recombinant Scp1, phosphopeptide, malachite green phosphate absorbance. inhibition, % at 20 µM;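 active = inhibition above about 50% at 20 µM, limit read from the data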
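System: truncated SCP-1 phosphatase (76-261aa); medium: Tris acetate buffer pH 5.5 with MgCl2 and Tween-20; incubation: 45 min room-temperature reaction, 5 min colour, 30 min stabiliser; compound: single 20 µM dose, 1% DMSO; reagent: Phosphorylated 17-residue peptide substrate; read-out: % inhibition at 20 µM; technique: colorimetric free-phosphate detection, absorbance 630 nm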
DNMT1 inh = inhibitors of human DNMT1; P26358; DNMT1 molecular beacon, Hinp1I cleavage, fluorescence; inhibition (reported as % activation of signal), % at 10 µM; 0.83% of 360,000 active; AID 588458; in the data active = inhibition above about 50%
Target sequence (P26358 504-1616 limits assumed): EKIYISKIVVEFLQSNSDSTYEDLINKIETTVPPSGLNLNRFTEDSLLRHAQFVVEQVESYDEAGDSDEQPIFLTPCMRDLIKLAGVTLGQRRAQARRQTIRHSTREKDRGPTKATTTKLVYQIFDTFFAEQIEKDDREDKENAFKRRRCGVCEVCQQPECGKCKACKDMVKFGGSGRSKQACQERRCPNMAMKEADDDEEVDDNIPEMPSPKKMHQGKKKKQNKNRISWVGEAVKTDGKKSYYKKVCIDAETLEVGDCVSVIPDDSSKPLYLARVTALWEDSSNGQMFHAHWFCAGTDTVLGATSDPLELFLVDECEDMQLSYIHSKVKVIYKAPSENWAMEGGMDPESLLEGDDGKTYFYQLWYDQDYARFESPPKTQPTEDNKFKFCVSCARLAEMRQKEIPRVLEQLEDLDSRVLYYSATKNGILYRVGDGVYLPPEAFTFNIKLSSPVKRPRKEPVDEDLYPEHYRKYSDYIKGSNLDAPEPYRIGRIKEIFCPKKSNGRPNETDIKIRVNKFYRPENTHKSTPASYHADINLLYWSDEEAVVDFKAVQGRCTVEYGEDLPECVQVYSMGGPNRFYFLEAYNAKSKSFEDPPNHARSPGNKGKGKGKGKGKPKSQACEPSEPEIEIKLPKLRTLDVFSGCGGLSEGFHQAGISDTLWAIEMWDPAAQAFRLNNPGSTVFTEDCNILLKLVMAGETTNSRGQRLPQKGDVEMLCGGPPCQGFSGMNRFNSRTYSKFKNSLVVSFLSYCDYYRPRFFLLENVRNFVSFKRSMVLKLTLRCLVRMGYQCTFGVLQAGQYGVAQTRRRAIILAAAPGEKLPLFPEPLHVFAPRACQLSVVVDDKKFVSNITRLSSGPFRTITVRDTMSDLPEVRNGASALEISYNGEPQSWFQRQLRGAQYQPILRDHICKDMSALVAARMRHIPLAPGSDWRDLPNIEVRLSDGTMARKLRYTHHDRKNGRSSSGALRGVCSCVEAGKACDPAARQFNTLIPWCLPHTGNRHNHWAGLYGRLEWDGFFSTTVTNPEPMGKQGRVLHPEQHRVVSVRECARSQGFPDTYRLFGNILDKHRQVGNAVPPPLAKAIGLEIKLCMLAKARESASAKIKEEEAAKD
CFTR F508del cor = CFTR F508del correction in bronchial cells. CFBE cells, YFP halide quenching; stimulated with forskolin plus potentiator P3; % fluorescence drop versus neutral controls. activity (quench increase), % at 7.58 µM. 0.36% of 350,000 active;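 active = mean added fluorescence quench of at least 8% versus neutral control, with both replicates also reaching 8%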;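 also: cells transiently co-express mutant CFTR-F508del with the halide-sensitive YFP; corrector assay measuring rescue of mutant channel to the surface after 24 h compound exposure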
LMPTP inh = blocks human LMPTP phosphatase; inhibition, % at 20 µM; recombinant LMPTP-A, OMFP fluorogenic substrate, fluorescence intensity; 0.22% of 360,000 active; AID 651560; P24666;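 active = compounds that cut the enzyme signal by at least half of the control window in the single-dose screen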
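test system = LMPTP-A | amount = 0.625 nM LMPTP-A final | reagent = fluorogenic phosphatase substrate OMFP at 400 µM final | incubation = 50 min at room temperature | benchmarks = no-enzyme low control, uninhibited high control | medium = Bis-Tris pH 6.0, DTT, detergent | signal = fluorescence intensity of OMFP turnover product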
Beacon interf DR = counter-screen for DNMT1 inhibitors: spectral interference, dose response. 200 tested, under 10 active. IC50, µM. molecular beacon fluorescence. shares compounds with DNMT1 inh; call rule not given here
DNMT1 inh conf = confirmation of human DNMT1 inhibitors. shares compounds with DNMT1 inh. DNMT1 molecular beacon HinP1I cleavage, fluorescence. inhibition, % at 10 µM. 8% of 2,300 active;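 active = average inhibition of at least 30% in the single-concentration confirmation test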
DNMT1 interf = shows spectral interference in the DNMT1 beacon assay; 1% of 2,300 active; AID 602387; activation (fluorescence interference), % at 10 µM; shares compounds with DNMT1 inh; DNMT1 molecular beacon spectral interference counterscreen, fluorescence 485/520;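 active = activation of at least 30% at 10 µM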;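 also: DNMT1 catalytic domain with a HinP1I cleavage step and a FAM/dabcyl DNA beacon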
A number is an active result. Shown are actives, neighbours in structure and some others; about 1.6% of the full set was active somewhere.

How did CCCn1c(SCC(=O)NCc2ccc3c(c2)OCO3)n[nH]c1=O do in these assays?
STEP inh: inactive; SUMO1-SIM PPI: inactive; Scp-1 inhibitor: inactive; DNMT1 inh: inactive; CFTR F508del cor: inactive; LMPTP inh: inactive

What do the screens show for `COc1ccc(N2CCCC2=O)cc1S(=O)(=O)N1CCOCC1`?
STEP inh: inactive; SUMO1-SIM PPI: inactive; DNMT1 inh: 72; CFTR F508del cor: inactive; LMPTP inh: inactive; DNMT1 inh conf: inactive; DNMT1 interf: inactive

Results for CC(C)CN(C(=O)COC(=O)c1cc2c(s1)CCC2)C1CCS(=O)(=O)C1 (stereo not drawn) ?
STEP inh: inactive; SUMO1-SIM PPI: inactive; Scp-1 inhibitor: 89.2; DNMT1 inh: 95.7; LMPTP inh: inactive; DNMT1 inh conf: inactive; DNMT1 interf: inactive

What do the screens show for `CCc1nn(CC(=O)NC(C)CCc2ccccc2)c(=O)c2cc3cc(F)ccc3n12` (stereo not drawn)?
STEP inh: inactive; SUMO1-SIM PPI: inactive; Scp-1 inhibitor: inactive; DNMT1 inh: 53; CFTR F508del cor: inactive; LMPTP inh: inactive; DNMT1 inh conf: inactive; DNMT1 interf: inactive

Results for Cc1cccc(C)c1NC(=O)CN(C)C(=O)c1ccc(N2C(=O)CCC2=O)cc1 ?
STEP inh: inactive; SUMO1-SIM PPI: inactive; Scp-1 inhibitor: inactive; DNMT1 inh: inactive; CFTR F508del cor: inactive; LMPTP inh: inactive

Results for O=C1CC(=O)N(Cc2ccco2)C(=O)N1 ?
STEP inh: 95.0; SUMO1-SIM PPI: inactive; Scp-1 inhibitor: 65.9; DNMT1 inh: 108.8; LMPTP inh: 51.3; Beacon interf DR: inactive; DNMT1 inh conf: 105.2; DNMT1 interf: inactive

Results for CNC[C@@H]1Oc2ncc(C#CC3(O)CCCC3)cc2C(=O)N([C@H](C)CO)C[C@@H]1C ?
CFTR F508del cor: inactive

Results for C=C/C(C)=C/CC1C(=C)CCC2C(C)(C(=O)O)CCCC12C (stereo not drawn) ?
STEP inh: inactive; SUMO1-SIM PPI: inactive; Scp-1 inhibitor: inactive; DNMT1 inh: 81; CFTR F508del cor: inactive; LMPTP inh: inactive; DNMT1 inh conf: inactive; DNMT1 interf: inactive

How did C=CCOc1ccc(C(c2c(C(=O)O)[nH]c3ccccc23)c2c(C(=O)O)[nH]c3ccccc23)cc1 do in these assays?
STEP inh: inactive; SUMO1-SIM PPI: inactive; Scp-1 inhibitor: inactive; DNMT1 inh: 86; CFTR F508del cor: inactive; LMPTP inh: inactive; DNMT1 inh conf: inactive; DNMT1 interf: inactive

What do the screens show for `Nc1c(C(=O)C2CC2)sc2nc(-c3ccccc3)cc(C(F)(F)F)c12`?
STEP inh: inactive; SUMO1-SIM PPI: inactive; Scp-1 inhibitor: inactive; DNMT1 inh: 68; LMPTP inh: inactive; DNMT1 inh conf: 51; DNMT1 interf: 37

How did CC(C)NC(=O)CC1OC(=O)c2ccccc21 (stereo not drawn) do in these assays?
STEP inh: inactive; SUMO1-SIM PPI: inactive; Scp-1 inhibitor: inactive; DNMT1 inh: inactive; LMPTP inh: inactive

What do the screens show for `O=C(O)C1CCN(c2ncccn2)CC1`?
STEP inh: inactive; SUMO1-SIM PPI: inactive; Scp-1 inhibitor: inactive; DNMT1 inh: 81.1; LMPTP inh: inactive; DNMT1 inh conf: inactive; DNMT1 interf: inactive

What do the screens show for `O=C(CN1CCOCC1)NCC[C@H]1CC[C@@H](NC(=O)Nc2ccc(Cl)cc2)[C@H](CO)O1`?
CFTR F508del cor: inactive

Results for N#Cc1c2nc3ccccc3nc2n2cc(NC(=O)c3ccc(F)cc3)ccc12 ?
STEP inh: inactive; SUMO1-SIM PPI: inactive; Scp-1 inhibitor: inactive; DNMT1 inh: 103.1; CFTR F508del cor: inactive; LMPTP inh: inactive; DNMT1 inh conf: inactive; DNMT1 interf: inactive

Results for COc1cccc(NC(=O)CSc2nnc(Cc3cccn3C)n2-c2ccc(F)cc2)c1 ?
STEP inh: inactive; SUMO1-SIM PPI: inactive; Scp-1 inhibitor: inactive; DNMT1 inh: 75.5; CFTR F508del cor: inactive; LMPTP inh: inactive; DNMT1 inh conf: inactive; DNMT1 interf: inactive

What do the screens show for `CC(OC(=O)c1ccc(NC(=O)CC#N)cc1)C(=O)Nc1nc(-c2ccccc2)cs1` (stereo not drawn)?
STEP inh: inactive; SUMO1-SIM PPI: inactive; Scp-1 inhibitor: inactive; DNMT1 inh: inactive; CFTR F508del cor: inactive; LMPTP inh: inactive

Results for CNc1ccc(Br)cc(C(=O)/C=C/c2ccc3c(c2)OCO3)c1=O ?
STEP inh: inactive; SUMO1-SIM PPI: inactive; Scp-1 inhibitor: inactive; DNMT1 inh: 65; LMPTP inh: inactive; DNMT1 inh conf: inactive; DNMT1 interf: inactive

Results for Cc1ccc(/C=c2\sc3nc(-c4ccco4)nn3c2=O)o1 ?
STEP inh: 72; SUMO1-SIM PPI: 44; Scp-1 inhibitor: 81; DNMT1 inh: 105; LMPTP inh: 61; DNMT1 inh conf: inactive; DNMT1 interf: inactive

Results for Cn1c(=O)c2cc(NC(=O)NCCc3ccccc3)ccc2n1Cc1ccccc1 ?
STEP inh: inactive; SUMO1-SIM PPI: inactive; DNMT1 inh: 69; CFTR F508del cor: inactive; LMPTP inh: inactive; DNMT1 inh conf: inactive; DNMT1 interf: inactive

How did Cc1c(CC(=O)O)c(=O)oc2c(C)c(OCc3ccccc3)ccc12 do in these assays?
STEP inh: inactive; SUMO1-SIM PPI: inactive; Scp-1 inhibitor: inactive; DNMT1 inh: inactive; CFTR F508del cor: inactive; LMPTP inh: inactive

Results for Cc1ccc2nc(SCC(=O)Nc3ccc(F)cc3)nc(=O)n2c1 ?
STEP inh: inactive; SUMO1-SIM PPI: inactive; Scp-1 inhibitor: inactive; DNMT1 inh: inactive; CFTR F508del cor: inactive; LMPTP inh: inactive

What do the screens show for `Nc1ccc(S(=O)(=O)Nc2nccs2)cc1N=Nc1ccccc1[N+](=O)[O-]`?
STEP inh: inactive; SUMO1-SIM PPI: inactive; Scp-1 inhibitor: inactive; DNMT1 inh: 77.2; CFTR F508del cor: inactive; LMPTP inh: inactive; Beacon interf DR: inactive; DNMT1 inh conf: 80.5; DNMT1 interf: inactive

How did C[C@@H]1CN([C@H](C)CO)C(=O)c2cc(-c3ccc(F)cc3)cnc2O[C@@H]1CN(C)C(=O)c1ccncc1 do in these assays?
CFTR F508del cor: inactive

How did Cc1cc(C(=O)O)ccc1-n1c(C)cc(C=C2C(=O)c3ccccc3C2=O)c1C do in these assays?
STEP inh: inactive; SUMO1-SIM PPI: inactive; Scp-1 inhibitor: inactive; DNMT1 inh: inactive; CFTR F508del cor: inactive; LMPTP inh: inactive

How did Cc1c(/C(O)=C2/C(=O)C(=O)N(CCN3CCOCC3)C2c2cccnc2)cnn1-c1ccccc1 (stereo not drawn) do in these assays?
STEP inh: inactive; SUMO1-SIM PPI: inactive; Scp-1 inhibitor: inactive; DNMT1 inh: inactive; LMPTP inh: inactive

Compound activity deposited in PubChem by several laboratories.
